Consider four compounds from publication PMC6088244 (Biochemistry, 2018).

One data set has as its target PDE5A1 (535–860) (Homo sapiens, UniProt O76074). Briefly: PDE enzymatic assay with 3H-cAMP or 3H-cGMP as substrates. The data set is classed as biochemical. In short, it runs like this: (§1)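 Recombinant PDE catalytic domains incubated at room temperature for 15 min in 20 mM Tris.HCl pH 7.5, 10 mM MgCl2, 0.5 mM DTT, with 3H-cAMP or 3H-cGMP at 20–40k cpm/assay. Stopped with 0.2 M ZnSO4. Product precipitated with 0.2 N Ba(OH)2. Unreacted substrate in supernatant counted by liquid scintillation. Nine inhibitor concentrations tested. Rolipram served as reference.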

For the next data set, the target named is PDE9A1 (181–506) (Homo sapiens, UniProt O76083). The description is as above. It counts as biochemical. In short, it runs like this:
as §1

In another data set the target is PDE7A1 (130–482) (Homo sapiens, UniProt Q13946). The description is as above. It counts as biochemical. The gist of the method: as §1
Chain of PDE7A1 (130–482) (Q13946 130-482): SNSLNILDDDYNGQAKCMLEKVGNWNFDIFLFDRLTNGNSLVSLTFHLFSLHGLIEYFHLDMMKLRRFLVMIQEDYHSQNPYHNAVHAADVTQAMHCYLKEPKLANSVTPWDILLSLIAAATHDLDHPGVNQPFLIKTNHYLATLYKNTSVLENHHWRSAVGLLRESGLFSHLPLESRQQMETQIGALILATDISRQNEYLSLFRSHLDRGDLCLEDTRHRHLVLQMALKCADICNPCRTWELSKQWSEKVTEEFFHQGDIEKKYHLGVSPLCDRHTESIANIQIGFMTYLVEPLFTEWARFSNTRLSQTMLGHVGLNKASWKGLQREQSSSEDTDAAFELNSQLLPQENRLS
The target in the next data set is PDE4B2B (Homo sapiens, UniProt Q07343). The description is as above. It counts as biochemical. Conditions: IC50, PDE4B2B (152–528). In short, it runs like this:
as §1

Another data set addresses PDE10A2 (448–789) (Homo sapiens, UniProt Q9Y233). Description: PDE enzymatic assay with 3H-cAMP or 3H-cGMP as substrates. It counts as biochemical. In short, it runs like this:
(§2)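 PDE catalytic domains were incubated with 20 mM Tris-HCl pH 7.5, 10 mM MgCl2, 0.5 mM DTT and 3H-cAMP or 3H-cGMP (20–40k cpm/assay) for 15 min at room temperature. The reaction was stopped with 0.2 M ZnSO4, and product was precipitated with 0.2 N Ba(OH)2. Supernatant radioactivity was scintillation-counted. Nine inhibitor concentrations were tested; rolipram was the reference.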

The target in a further data set is T1, PDE11A4 (563–934) (Homo sapiens, UniProt Q9HCR9).
T1 sequence (Q9HCR9 563-933 limits assumed): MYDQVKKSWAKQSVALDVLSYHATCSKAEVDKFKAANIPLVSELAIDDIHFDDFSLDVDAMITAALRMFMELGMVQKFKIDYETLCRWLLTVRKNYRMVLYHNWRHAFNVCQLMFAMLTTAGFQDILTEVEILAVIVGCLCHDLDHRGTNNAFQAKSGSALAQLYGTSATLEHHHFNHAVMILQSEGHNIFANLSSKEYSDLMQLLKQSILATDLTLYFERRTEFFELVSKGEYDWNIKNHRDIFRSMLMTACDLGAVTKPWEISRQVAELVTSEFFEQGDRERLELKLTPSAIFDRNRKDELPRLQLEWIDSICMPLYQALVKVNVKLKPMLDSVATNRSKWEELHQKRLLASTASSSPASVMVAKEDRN
Described as above. It counts as biochemical. The gist of the method: as §2

The next data set has as its target PDE3A1 (665–1141) (Homo sapiens, UniProt Q14432). The data set is described as above. It counts as biochemical. The gist of the method: as §2
For the next data set, the target named is PDE8A1 (480–820) (Homo sapiens, UniProt O60658). The description is as above. The data set is classed as biochemical. In short, it runs like this:
as §2

The target in another data set is PDE2A3 (580–941) (Homo sapiens, UniProt O00408). Description: PDE enzymatic assay with 3H-cAMP or 3H-cGMP as substrates. It counts as biochemical. The gist of the method:
as §1

Data set [1] can be described thus: Pharmacokinetic properties in mice. It counts as in vivo. The conditions noted are these: 5 mg/kg. The gist of the method:
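Male ICR mice were dosed at 5 mg/kg. The stock dosing sample was 10 mg test compound in 10 ml saline containing 1% DMSO, 40% 2-hydroxypropyl-β-cyclodextrin and 6% Solutol HS 15. It was vortexed and sonicated until fully dissolved.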

The test system of the next data set is PDE4D. The conditions noted are these: read-out: IC50 against PDE4D; racemic Zl-n-91; cited from earlier work.
Data set [2] relates to mice. Briefly: Open-field test. The data set is classed as in vivo. The gist of the method: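 Naive male ICR mice received test compound, rolipram or vehicle by i.p. injection. Thirty minutes later each was placed in the centre of an open-field box with its floor divided into 4 identical squares and explored for 5 min. Line crossings (all four paws over the line) and rears were counted. Means ± S.E., n = 8–9; one-way ANOVA with Dunnett's test.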

In data set [3] the test system is mice. Briefly: Object recognition test. It counts as in vivo. The conditions noted are these: i.p. 30 min prior to the test; for memory in the object recognition test: Fig. 5A. In short, it runs like this:
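Male ICR mice (22–24 g) were housed at 22–23 °C on a 12-h light-dark cycle with free food and water. Test compound, rolipram or vehicle was given i.p. 30 min before testing. Mice were trained to tell a novel from a familiar object with a 24-hour delay. Exploration times (Tn, Tf) were recorded over 3 min. n = 8–9; one-way ANOVA with Dunnett's post hoc test.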

The test system of a further data set is LPS-induced TNFa release. Conditions: read-out: IC50 of LPS-induced TNFa release, cited from earlier work.
The test system of data set [4] is mice. Conditions: at the same dose required for producing a memory-enhancing effect; cited from earlier work.
Where [5] appears, read: doses of 0.01–0.5 mg/kg, 30 min after injection.

Read-outs that look alike come from different tables or passages of the source.

Chain of PDE4B2B (Q07343 324-700): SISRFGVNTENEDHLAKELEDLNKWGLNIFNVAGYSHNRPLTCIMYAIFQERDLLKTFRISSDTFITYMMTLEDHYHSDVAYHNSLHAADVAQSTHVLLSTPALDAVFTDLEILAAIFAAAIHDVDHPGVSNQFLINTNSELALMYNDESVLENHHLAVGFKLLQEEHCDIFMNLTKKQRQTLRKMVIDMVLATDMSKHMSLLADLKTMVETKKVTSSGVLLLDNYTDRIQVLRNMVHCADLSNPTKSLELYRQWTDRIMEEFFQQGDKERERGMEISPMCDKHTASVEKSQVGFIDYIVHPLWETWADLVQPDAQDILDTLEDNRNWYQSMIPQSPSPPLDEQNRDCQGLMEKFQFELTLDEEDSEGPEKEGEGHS
Chain of PDE8A1 (480–820) (O60658 480-820): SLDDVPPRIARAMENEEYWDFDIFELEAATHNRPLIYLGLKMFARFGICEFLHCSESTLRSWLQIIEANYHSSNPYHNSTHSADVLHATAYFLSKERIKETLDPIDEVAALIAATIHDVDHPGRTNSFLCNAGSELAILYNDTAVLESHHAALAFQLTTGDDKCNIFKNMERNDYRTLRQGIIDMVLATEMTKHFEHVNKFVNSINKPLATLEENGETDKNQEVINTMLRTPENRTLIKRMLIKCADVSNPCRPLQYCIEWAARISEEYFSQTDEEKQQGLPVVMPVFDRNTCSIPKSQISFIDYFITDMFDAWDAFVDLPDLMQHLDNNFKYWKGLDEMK
Chain of PDE2A3 (580–941) (O00408 580-941): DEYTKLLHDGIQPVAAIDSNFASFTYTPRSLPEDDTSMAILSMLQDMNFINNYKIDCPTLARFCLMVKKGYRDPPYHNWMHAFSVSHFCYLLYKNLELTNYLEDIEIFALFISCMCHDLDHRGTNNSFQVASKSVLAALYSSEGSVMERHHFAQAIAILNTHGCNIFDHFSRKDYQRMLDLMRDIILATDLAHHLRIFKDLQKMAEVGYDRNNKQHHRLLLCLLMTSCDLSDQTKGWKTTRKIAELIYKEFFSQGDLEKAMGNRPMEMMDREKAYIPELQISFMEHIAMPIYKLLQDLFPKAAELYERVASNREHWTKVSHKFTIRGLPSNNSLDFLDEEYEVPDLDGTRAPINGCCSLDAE
Chain of PDE9A1 (181–506) (O76083 241-566): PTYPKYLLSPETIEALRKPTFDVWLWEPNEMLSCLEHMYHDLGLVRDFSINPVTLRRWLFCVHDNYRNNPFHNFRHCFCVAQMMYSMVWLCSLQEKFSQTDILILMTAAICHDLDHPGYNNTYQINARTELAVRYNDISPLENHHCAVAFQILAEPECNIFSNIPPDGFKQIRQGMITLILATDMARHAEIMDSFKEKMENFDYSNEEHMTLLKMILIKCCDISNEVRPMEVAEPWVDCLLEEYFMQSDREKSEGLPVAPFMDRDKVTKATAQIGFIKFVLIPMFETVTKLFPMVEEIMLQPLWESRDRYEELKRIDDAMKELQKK
Chain of PDE10A2 (448–789) (Q9Y233 714-1055): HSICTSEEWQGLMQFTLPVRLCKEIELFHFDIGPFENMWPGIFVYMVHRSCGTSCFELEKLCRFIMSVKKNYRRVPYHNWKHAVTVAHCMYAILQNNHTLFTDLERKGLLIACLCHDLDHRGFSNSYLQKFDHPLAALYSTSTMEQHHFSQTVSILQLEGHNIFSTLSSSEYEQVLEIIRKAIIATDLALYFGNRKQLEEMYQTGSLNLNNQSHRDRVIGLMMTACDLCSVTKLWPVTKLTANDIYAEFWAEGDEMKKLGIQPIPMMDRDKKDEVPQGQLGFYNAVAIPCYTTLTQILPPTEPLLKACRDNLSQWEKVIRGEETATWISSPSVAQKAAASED
Chain of PDE3A1 (665–1141) (Q14432 665-1141): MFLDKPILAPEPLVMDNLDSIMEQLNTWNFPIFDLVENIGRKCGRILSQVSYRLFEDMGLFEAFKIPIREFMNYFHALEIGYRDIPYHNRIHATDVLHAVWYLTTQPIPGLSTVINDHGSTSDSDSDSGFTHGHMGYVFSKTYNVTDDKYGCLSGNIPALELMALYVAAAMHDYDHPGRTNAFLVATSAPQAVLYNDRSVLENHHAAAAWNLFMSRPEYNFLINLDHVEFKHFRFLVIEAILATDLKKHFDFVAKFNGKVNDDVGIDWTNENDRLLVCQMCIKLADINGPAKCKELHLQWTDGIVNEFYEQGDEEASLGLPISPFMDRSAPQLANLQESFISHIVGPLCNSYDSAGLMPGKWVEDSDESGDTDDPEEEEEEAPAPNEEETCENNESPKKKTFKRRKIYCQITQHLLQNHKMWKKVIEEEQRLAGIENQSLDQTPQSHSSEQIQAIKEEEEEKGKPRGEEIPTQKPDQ

As a reminder, the IC50 is the point on the concentration scale where inhibition reaches its midpoint. As for `CC(C)CC(=O)c1ccc(OC(F)F)c(O[C@H]2CCOC2)c1` [(S)-Zl-n-91, 1-(4-(difluoromethoxy)-3-((tetrahydrofuran-3-yl)oxy)phenyl)-3-methylbutan-1-one], the IC50 against PDE5A1 (535–860) amounted to 130 ± 23 µM; against PDE9A1 (181–506), 84 ± 10 µM; against PDE7A1 (130–482), 17 ± 3 µM; at PDE4B2B, 0.02 ± 0.004 µM; against PDE10A2 (448–789), 16 ± 1 µM; against PDE11A4 (563–934), 23 ± 4 µM. The IC50 came out at 46 ± 3 µM at PDE3A1 (665–1141), 8.6 ± 0.7 µM against PDE8A1 (480–820) and 83 ± 12 µM against PDE2A3 (580–941).
Broadly, the AUC is the area under the concentration-time curve, a measure of exposure. Read a low AUC as less exposure. One may read the AUC(0-t) as the area under the concentration-time curve up to a stated or last time point. Low values mean less exposure, high ones more exposure. For orientation: MRT inf means the average time that molecules of a dose stay in the body. What is called Vd is a proportionality between amount in the body and measured concentration, not a real space. Lower therefore signals little distribution into tissue. As a reminder, the clearance is the volume of plasma or blood freed of the substance per unit of time. Lower therefore signals inefficient removal. A word on the half-life: it is the time in which the quantity being followed falls by half. A lower half-life goes with rapid decline. One may read the Cmax as the peak of the concentration-time curve. Usually Tmax stands for the time from dosing to the highest level. The term Vd/F denotes the apparent distribution volume after extravascular dosing. For the compound `CC(C)CC(=O)c1ccc(OC(F)F)c(OC2CCOC2)c1` (centres unmarked) [Zl-n-91, 1-(4-(difluoromethoxy)-3-((tetrahydrofuran-3-yl)oxy)phenyl)-3-methylbutan-1-one], in data set [1] (PO, male mice), the “CL(F)” value was determined as 342 mL/min/kg and the “F (bioavailability)” value is 33.3%. Further, in data set [1] (male, ICR, mouse, plasma, iv), the AUC worked out at 728 ng·h/mL, the AUC(0-t) is 725 ng·h/mL, the C0 was determined as 6030 ng/mL and the MRT inf was 20.4 min. In [1] (male, ICR, mouse, plasma, iv), the Vd was found to be 2.31 L/kg, the clearance was 115 mL/min/kg and the half-life was 37.2 min. Moreover, in data set [1] (male, ICR, mouse, plasma, po), the AUC was 244 ng·h/mL, the area under the curve AUC(0-t) was 241 ng·h/mL, the highest level (Cmax) was 96.5 ng/mL and the Tmax was determined as 120 min. Moreover, in [1] (male, ICR, mouse, plasma, po), the Vd/F stood at 39.9 L/kg and the half-life is 81 min. In addition, the IC50 with PDE4D is 0.026 µM. Moreover, in the data set with mice [2], the locomotor activity result is on record as “not altered”. Besides, the sedation result in the data set on mice [2] (dose of 0.5 mg/kg) is listed as “does not produce sedation”. In the data set with mice [2] (setting [5]), the line crossings entry is “altered neither” and the rears result is “altered neither”. In the data set with mice [3], the “memory in the object recognition test” value is listed as “enhanced memory”. Further, in the data set on LPS-induced TNFa release (whole blood cell), the IC50 was 0.04 µM.
In the case of `COc1ccc([C@]2(C#N)CC[C@@H](C(=O)O)CC2)cc1OC1CCCC1` [cilomilast, reference compound], the IC50 with LPS-induced TNFa release (whole blood) was > 10 µM.
As to `COc1ccc(C2CNC(=O)C2)cc1OC1CCCC1` (centres unmarked) [rolipram], the “increase of discrimination ratio (Tn-Tf)/(Tn+Tf)” value in the data set with mice [3] (0.3 mg/kg, versus vehicle) is given as “about 4 times”. In addition, in the data set on mice [3], the “memory in the object recognition test” value is listed as “enhanced memory”. Besides, the locomotor activity result in the data set with mice [4] is recorded as “decreased locomotor activity”.
